Results taken from ChEMBL document CHEMBL4706606, “Re-evaluating pretomanid analogues for Chagas disease: Hit-to-lead studies reveal both in vitro and in vivo trypanocidal efficacy” (Eur J Med Chem, 2020).
In brackets after ≈: the same amount, converted by molar mass. Activity calls are given as the source filed them. No cut-off for these calls is given here.

Key:
Trypanosoma cruzi [1] = assay: Antitrypanosomal activity against Trypanosoma cruzi Tulahuen strain C2C4 amastigotes infected in rat L6 cells assessed as inhibition of parasite growth incubated for 96 hrs by chlorophenol red-fl-D-galactopyranoside based colorimetric analysis; format: functional, organism-based; settings: for IC50: Tulahuen strain C2C4, L6, 96 h; for IC90: Tulahuen strain C2C4, L6, time 96 hrs
Summary of the method: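 Tulahuen strain TcVI T. cruzi expressing β-galactosidase, grown in L6 rat skeletal myoblast host cells. IC50/IC90 growth inhibition. Each value is the mean of ≥2 independent determinations using fresh sample stock.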

L6 = assay: Cytotoxicity against rat L6 cells assessed as reduction in cell viability incubated for 72 hrs by alamar blue assay; format: ADME, cell-based; settings: L6, 72 h
[2] = Selectivity index, ratio of IC50 for cytotoxicity against rat L6 cells to IC50 for antitrypanosomal activity against Trypanosoma cruzi Tulahuen strain C2C4 amastigotes infected in rat L6 cells
[3] = Kinetic solubility of compound in water sonicated for 15 mins by HPLC analysis
Trypanosoma cruzi [4] = assay: Antitrypanosomal activity against Trypanosoma cruzi Tulahuen strain C2C4 amastigotes infected in […] cells assessed as reduction in parasite growth incubated for 48 hrs by chlorophenol red-fl-D-galactopyranoside based colorimetric analysis; format: functional, organism-based; settings: for IC50: Tulahuen strain C2C4, NIH3T3, 48 h; for IC90: Tulahuen strain C2C4, NIH3T3, time 48 hrs
[5] = Cytotoxicity against rat 3T3 cells assessed as reduction in cell viability incubated for 72 hrs by alamar blue assay; format: ADME, cell-based; settings: NIH3T3, 72 h
Trypanosoma cruzi [6] = assay: Antitrypanosomal activity against Trypanosoma cruzi Tulahuen strain C2C4 amastigotes infected in […] cells assessed as reduction in parasite growth incubated for 48 hrs by chlorophenol red-fl-D-galactopyranoside based colorimetric analysis relative to control; format: functional
[7] = Inhibition of Trypanosoma cruzi Tulahuen C4 strain CYP51 expressed in Escherichia coli by fluorescence based assay
[8] = Selectivity index, ratio of IC50 for cytotoxicity against rat 3T3 cells to IC50 for antitrypanosomal activity against Trypanosoma cruzi Tulahuen strain C2C4 amastigotes infected in rat 3T3 cells
Trypanosoma cruzi [9] = assay: Antitrypanosomal activity against Trypanosoma cruzi Y strain amastigotes infected in U2OS cells assessed as inhibition of parasite growth at […] by image-based assay relative to control
Trypanosoma cruzi [10] = assay: Antitrypanosomal activity against Trypanosoma cruzi Y strain amastigotes infected in U2OS cells assessed as inhibition of parasite growth at 3.3 ug/ml by image-based assay relative to control
[11] = Kinetic solubility of compound in 0.1M HCl at pH 1 sonicated for 15 mins by HPLC analysis; format: physicochemical; settings: read-out: Kinetic_solubility
Summary of the method: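 Solid mixed with 0.1 M HCl to a nominal 2 mM, sonicated 15 min, centrifuged 6 min. Supernatant diluted 2-fold and analysed by HPLC. Kinetic solubility from peak area against a DMSO standard solution.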

[12] = Metabolic stability in CD-1 mouse liver microsomes assessed as parent compound remaining incubated for 1 hr; format: ADME, Microsome
Summary of the method: (§1)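 Pooled human or CD-1 mouse liver microsomes at 0.4 mg/mL microsomal protein. Percent parent remaining after 1 h incubation.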

[13] = Metabolic stability in human liver microsomes assessed as parent compound remaining incubated for 1 hr; format: ADME, Microsome; settings: read-out: Stabilty; summary of the method: as §1
[14] = Half life in human liver microsomes incubated for 60 mins
Trypanosoma cruzi [15] = assay: Antitrypanosomal activity against Trypanosoma cruzi amastigotes assessed as inhibition of parasite growth at 10 ug/ml relative to control
Trypanosoma cruzi [16] = assay: Antitrypanosomal activity against bloodstream trypomastigotes form of Trypanosoma cruzi CL Brener infected in BALB/c mouse assessed as reduction in parasitemia at 100 mg/kg, po qd administered for 5 days starting from day 114 post infection followed by cyclophosphamide induced immunosuppression on days 135, 139 and 143 post infection and measured for 149 days by bioluminescence analysis; format: functional, organism-based; settings: time 5.0 day
Summary of the method: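 Female BALB/c mice, 8 weeks old, ~18 g, 5 per group. Infected i.p. with 10^3 bloodstream trypomastigotes of bioluminescent CL Brener (pTRIX2-RE9h). From day 114 p.i., oral dosing once daily for 5 days: reference drugs at 100 mg/kg in HPMC-SV with 5% DMSO, PEG400 vehicle at 50 mg/kg. Cyclophosphamide 200 mg/kg i.p. on days 135, 139 and 143. Final imaging day 149. Ex vivo organ bioluminescence days 149-151.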

Trypanosoma cruzi [17] = assay: Antitrypanosomal activity against bloodstream trypomastigotes form of Trypanosoma cruzi Tulahuen strain C2C4 infected in Swiss mouse assessed as reduction in parasitemia at 20 mg/kg, po qd administered for 20 days starting from day 8 post infection followed by cyclophosphamide induced immunosuppression […] and measured for 51 days by neubauer haemocytometer based microscopic analysis; format: functional, organism-based; settings: time 20.0 day
Summary of the method: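 Same infection (female Swiss mice, 5 x 10⁴ trypomastigotes ip) and 20-day oral course from day 8 p.i. After 10 days' rest, mice with very low or undetectable parasitemia got three cycles of cyclophosphamide, 50 mg/kg ip daily for 4 days then 3 days' rest, starting day 37 p.i. Blood parasitemia checked on days 37, 44, 51 and 58 p.i. by haemocytometer, with PCR detection also used.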

Trypanosoma cruzi [18] = assay: Antitrypanosomal activity against bloodstream trypomastigotes form of Trypanosoma cruzi Tulahuen strain C2C4 infected in Swiss mouse assessed as reduction in parasitemia at 20 mg/kg, po qd administered for 20 days starting from day 8 post infection and measured for 28 days by neubauer haemocytometer based microscopic analysis; format: functional, organism-based; settings: time 20.0 day
Summary of the method: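 Female Swiss mice, 5 per group, infected intraperitoneally with 5 x 10⁴ bloodstream trypomastigotes (Tulahuen). Oral dosing once daily for 20 days from day 8 p.i., with the commercial formulation diluted in water for injection. Tail blood (3 μL) taken on days 8 (predose), 9, 12, 14, 16, 19, 21 and 28 p.i., diluted 1:10 in red cell lysis buffer and counted by haemocytometer.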

Trypanosoma cruzi [19] = assay: Antitrypanosomal activity against bloodstream trypomastigotes form of Trypanosoma cruzi Tulahuen strain C2C4 infected in Swiss mouse assessed as reduction in parasitemia at 50 mg/kg, po qd administered for 20 days starting from day 8 post infection and measured for 28 days by neubauer haemocytometer based microscopic analysis; format: functional, organism-based; settings: time 20.0 day
Summary of the method: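 Female Swiss mice, 5 per group, infected i.p. with 5 x 10^4 bloodstream trypomastigotes (Tulahuen). Oral dosing once daily for 20 days from day 8 p.i., vehicle HPMC-SV with 5% DMSO. Tail blood, 3 μL diluted 1:10 in RBC lysis, counted by haemocytometer on days 8–28 p.i.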

| Compound | IC50 (Trypanosoma cruzi [1]) [µM] | IC90 (Trypanosoma cruzi [1]) [µM] | IC50 (L6) [µM] | selectivity ratio [2] | solubility kinetic at 0.25 h [3] [µg/mL] | IC50 (Trypanosoma cruzi [4]) [µM] | IC90 (Trypanosoma cruzi [4]) [µM] | IC50 [5] [µM] | %max (Trypanosoma cruzi [6]) [%] | IC50 [7] [µM] | also measured |
| --- | --- | --- | --- | --- | --- | --- | --- | --- | --- | --- | --- |
| O=[N+]([O-])c1cn2c(n1)OC[C@@H](OCC#Cc1ccc(-c3ccc(C(F)(F)F)cc3)cn1)C2 | 0.23 | 0.59 | > 100 | > 435 | 0.33 (≈ 0.743 µM) | 0.51 | 1.7 | > 37 | 97 | > 10 | selectivity ratio ([8]; 3T3 cells): > 73; inhibition at […] (Trypanosoma cruzi [9]): 48% |
| CC1(COc2ccc(-c3ccc(F)cc3)cn2)CCn2cc([N+](=O)[O-])nc2O1 (stereo unspecified) | – | – | – | – | – | – | – | – | – | – | inhibition at 3.3 µg/mL (Trypanosoma cruzi [10]): 50% |
| O=[N+]([O-])c1cn2c(n1)OC[C@H](OCC#Cc1ccc(-c3ccc(C(F)(F)F)cc3)cn1)C2 | – | – | – | – | 0.68 (≈ 1.53 µM) | 0.27 | 1.7 | > 37 | 95 | > 10 | solubility kinetic at 0.25 h [11]: 7.6 µg/mL (≈ 17.1 µM); remaining at 1 h [12]: 76%; remaining at 1 h [13]: 58%; selectivity ratio ([8]; 3T3 cells): > 137 |
| O=[N+]([O-])c1cn2c(n1)[S+]([O-])CC(OCc1ccc(COc3ccccc3)cc1)C2 (stereo unspecified) | 0.035 | 0.089 | > 100 | > 2860 | 0.44 (≈ 1.06 µM) | – | – | – | – | – | half-life at 1 h [14]: 2.6 h; inhibition at 10 µg/mL (Trypanosoma cruzi [15]): 89% |
| O=[N+]([O-])c1cn2c(n1)OCC(COc1ccc(-c3ccc(F)cc3)cn1)C2 (stereo unspecified) | 0.022 | 0.19 | > 100 | > 4540 | 1.1 (≈ 2.97 µM) | – | – | – | – | – | inhibition at […] (Trypanosoma cruzi [9]): 29% |
| O=[N+]([O-])c1cn2c(n1)OC[C@@H](OCc1cccc(-c3cccc(OC(F)(F)F)c3)c1)C2 | > 10 | > 10 | 13 | – | – | – | – | – | – | – | inhibition at 10 µg/mL (Trypanosoma cruzi [15]): 65% |
| O=[N+]([O-])c1cn2c(n1)S(=O)(=O)CC(OCc1ccc(COc3ccccc3)cc1)C2 (stereo unspecified) | 0.28 | 0.44 | > 100 | > 357 | 0.13 (≈ 0.303 µM) | – | – | – | – | – | half-life at 1 h [14]: 1.72 h; inhibition at 10 µg/mL (Trypanosoma cruzi [15]): 95% |
| O=[N+]([O-])c1nc2n(n1)C[C@H](OCc1ccc(OCc3ccccc3)cc1)CO2 | 0.047 | 0.13 | > 100 | > 2130 | 0.18 (≈ 0.471 µM) | – | – | – | – | – | inhibition at 10 µg/mL (Trypanosoma cruzi [15]): 12% |
| CC1CS(=O)(=O)CCN1/N=C/c1ccc([N+](=O)[O-])o1 (stereo unspecified) [NIFURTIMOX] | – | – | – | – | – | 2.1 | 4.6 | > 127 | 99 | > 10 | Activity (Trypanosoma cruzi [16]): Active; selectivity ratio [8]: > 60 |
| CC[C@@H]([C@H](C)O)n1ncn(-c2ccc(N3CCN(c4ccc(OC[C@@H]5CO[C@@](Cn6cncn6)(c6ccc(F)cc6F)C5)cc4)CC3)cc2)c1=O [POSACONAZOLE] | – | – | – | – | – | 0.0012 | 0.0049 | > 1 | 85 | 0.052 | Activity (Trypanosoma cruzi [17]): Active; Activity (Trypanosoma cruzi [18]): Active; selectivity ratio ([8]; 3T3 cells): > 833 |
| O=C(Cn1ccnc1[N+](=O)[O-])NCc1ccccc1 [BENZNIDAZOLE] | – | – | – | – | – | 12 | 37 | > 127 | 101 | > 10 | Activity (Trypanosoma cruzi [16]): Active; selectivity ratio ([8]; 3T3 cells): > 11 |
| O=[N+]([O-])c1nc2n(n1)C[C@H](O)CO2 | 1.6 | 6.3 | > 100 | > 63 | 8750 (≈ 47000 µM) | – | – | – | – | – | inhibition at […] (Trypanosoma cruzi [9]): 58% |
| O=[N+]([O-])c1cn2c(n1)OC[C@H](OCc1ccc(-c3ccc(C(F)(F)F)cc3Cl)cn1)C2 | 0.67 | 2.9 | 50 | 75 | 1 (≈ 2.2 µM) | – | – | – | – | – | solubility kinetic at 0.25 h [11]: 299 µg/mL (≈ 657 µM) |
| CSc1ccc(OCc2ncc([N+](=O)[O-])n2C)cc1 | – | – | – | – | – | – | – | – | – | – | Activity (Trypanosoma cruzi [16]): Active |
| O=[N+]([O-])c1cn2c(n1)OC[C@H](OCC#Cc1ccc(-c3ccc(OC(F)(F)F)cc3)cn1)C2 | – | – | – | – | < 0.1 | 0.67 | 2.2 | > 37 | 94 | > 10 | solubility kinetic at 0.25 h [11]: 3 µg/mL (≈ 6.52 µM); remaining at 1 h [12]: 74%; remaining at 1 h [13]: 68%; selectivity ratio ([8]; 3T3 cells): > 55 |
| CC1(COCc2ccc(OCc3ccccc3)cc2)Cn2cc([N+](=O)[O-])nc2S1(=O)=O (stereo unspecified) | 0.083 | 0.24 | > 100 | > 1200 | < 0.1 | – | – | – | – | – | half-life at 1 h [14]: 0.417 h; inhibition at 3.3 µg/mL (Trypanosoma cruzi [10]): 59% |
| CC1(COc2ccc(OC(F)(F)F)cc2)CCn2cc([N+](=O)[O-])nc2O1 (stereo unspecified) | 0.45 | 0.93 | – | – | – | – | 1 | – | 100 | – | Activity (Trypanosoma cruzi [19]): Active; inhibition at 3.3 µg/mL (Trypanosoma cruzi [10]): 52% |
